Measured values from ChEMBL document CHEMBL4316616, “Efficacy of TLR7 agonistic imidazoquinoline as immunochemotherapeutic agent against P. Berghei ANKA infected rodent host” (Bioorg Med Chem Lett, 2019).
The source made the active and inactive calls.

Tests used:
Plasmodium berghei [1] = assay: Antiparasitic activity against Plasmodium berghei ANKA infected in Laca mouse assessed as decrease in serum TNFalpha level at 10 ug, ip administered for 4 days measured on day 10 by sandwich ELISA; format: functional, organism-based
Plasmodium berghei [2] = assay: Antiparasitic activity against Plasmodium berghei ANKA infected in Laca mouse assessed as reduction in CD3+ cell level in brain at 10 ug, ip co-administered with chloroquine for 4 days measured on day 21 by flow cytometry; format: functional, organism-based
Plasmodium berghei [3] = assay: Antiparasitic activity against Plasmodium berghei ANKA infected in Laca mouse assessed as decrease in serum TNFalpha level at 10 ug, ip co-administered with chloroquine for 4 days measured on day 10 by sandwich ELISA; format: functional, organism-based
Plasmodium berghei [4] = assay: Antiparasitic activity against Plasmodium berghei ANKA infected in Laca mouse assessed as increase in serum IL-12 level at 10 ug, ip co-administered with chloroquine for 4 days measured on day 10 by sandwich ELISA; format: functional, organism-based
Plasmodium berghei [5] = assay: Antiparasitic activity against Plasmodium berghei ANKA infected in Laca mouse assessed as increase in serum IL-10 level at 10 ug, ip administered for 4 days measured on day 10 by sandwich ELISA; format: functional, organism-based
Plasmodium berghei [6] = assay: Antiparasitic activity against Plasmodium berghei ANKA infected in Laca mouse assessed as increase in Treg cell level in spleen at 10 ug, ip co-administered with chloroquine for 4 days measured on day 21 by flow cytometry; format: functional, organism-based
Plasmodium berghei [7] = assay: Antiparasitic activity against Plasmodium berghei ANKA infected in Laca mouse assessed as reduction in CD3+ cell level in brain at 10 ug, ip administered for 4 days measured on day 10 by flow cytometry; format: functional, organism-based
Plasmodium berghei [8] = assay: Antiparasitic activity against Plasmodium berghei ANKA infected in Laca mouse assessed as increase in Treg cell level in brain at 10 ug, ip administered for 4 days measured on day 10 by flow cytometry; format: functional, organism-based
Plasmodium berghei [9] = assay: Antiparasitic activity against Plasmodium berghei ANKA infected in Laca mouse assessed as reduction in CD3+ cell level in brain at 10 ug, ip co-administered with chloroquine for 4 days measured on day 10 by flow cytometry; format: functional, organism-based
Plasmodium berghei [10] = assay: Antiparasitic activity against Plasmodium berghei ANKA infected in Laca mouse assessed as increase in CD3+ cell level in spleen at 10 ug, ip administered for 4 days measured on day 10 by flow cytometry; format: functional, organism-based
Plasmodium berghei [11] = assay: Antiparasitic activity against Plasmodium berghei ANKA infected in Laca mouse assessed as increase in IFN-gamma level in serum at 10 ug, ip administered for 4 days measured on day 10 by sandwich ELISA
Plasmodium berghei [12] = assay: Antiparasitic activity against Plasmodium berghei ANKA infected in Laca mouse assessed as increase in serum IL-12 level at 10 ug, ip administered for 4 days measured on day 10 by sandwich ELISA; format: functional, organism-based
Plasmodium berghei [13] = assay: Antiparasitic activity against Plasmodium berghei ANKA infected in Laca mouse assessed as parasitemia at 10 ug, ip administered for 4 days measured on day 7 by Giemsa-staining based assay; format: functional
Plasmodium berghei [14] = assay: Antiparasitic activity against Plasmodium berghei ANKA infected in Laca mouse assessed as decrease in Treg cell level in brain at 10 ug, ip co-administered with chloroquine for 4 days measured on day 10 by flow cytometry
Plasmodium berghei [15] = assay: Antiparasitic activity against Plasmodium berghei ANKA infected in Laca mouse assessed as increase in IFN-gamma level in serum at 10 ug, ip co-administered with chloroquine for 4 days measured on day 10 by sandwich ELISA
Plasmodium berghei [16] = assay: Antiparasitic activity against Plasmodium berghei ANKA infected in Laca mouse assessed as reduction in parasitemia at 10 ug, ip co-administered with chloroquine for 4 days measured on day 25 by Giemsa-staining based assay; format: functional, organism-based
Plasmodium berghei [17] = assay: Antiparasitic activity against Plasmodium berghei ANKA infected in Laca mouse assessed as reduction in CD4+ cell level in brain at 10 ug, ip co-administered with chloroquine for 4 days measured on day 21 by flow cytometry; format: functional, organism-based
Plasmodium berghei [18] = assay: Antiparasitic activity against Plasmodium berghei ANKA infected in Laca mouse assessed as increase in Treg cell level in brain at 10 ug, ip co-administered with chloroquine for 4 days measured on day 21 by flow cytometry; format: functional, organism-based
Plasmodium berghei [19] = assay: Antiparasitic activity against Plasmodium berghei ANKA infected in Laca mouse assessed as change in Treg cell level in spleen at 10 ug, ip co-administered with chloroquine for 4 days measured on day 10 and 21 by flow cytometry; format: functional, organism-based
Plasmodium berghei [20] = assay: Antiparasitic activity against Plasmodium berghei ANKA infected in Laca mouse assessed as reduction in parasitemia at 10 ug, ip co-administered with chloroquine for 4 days measured on day 23 by Giemsa-staining based assay; format: functional, organism-based
[21] = Toxicity in Laca mouse infected with Plasmodium berghei ANKA assessed as death at 10 ug, ip administered for 4 days measured on day 9; format: organism-based; conditions: in vivo, 96 h
Method in brief: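 Six mice per group received 1x10⁶ parasitized RBCs (P. berghei ANKA) i.p. on D0. TLR7 agonist was given i.p., 0.2 mL/mouse, daily D0–D3. PBS-treated infected and uninfected groups served as controls. Survival was monitored alongside parasitemia from Giemsa-stained thin blood smears.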

Plasmodium berghei [22] = assay: Antiparasitic activity against Plasmodium berghei ANKA infected in Laca mouse assessed as reduction in CD8+ cell level in brain at 10 ug, ip co-administered with chloroquine for 4 days measured on day 21 by flow cytometry; format: functional, organism-based
[23] = Toxicity in Laca mouse infected with Plasmodium berghei ANKA assessed as body weight loss at 10 ug, ip administered for 4 days; format: organism-based; conditions: in vivo, 96 h
Plasmodium berghei [24] = assay: Antiparasitic activity against Plasmodium berghei ANKA infected in Laca mouse assessed as reduction in CD4+ cell level in brain at 10 ug, ip co-administered with chloroquine for 4 days measured on day 10 and 21 by flow cytometry; format: functional, organism-based
Plasmodium berghei [25] = assay: Antiparasitic activity against Plasmodium berghei ANKA infected in Laca mouse assessed as reduction in parasitemia at 10 ug, ip administered for 4 days measured on day 9 by Giemsa-staining based assay; format: functional, organism-based
Plasmodium berghei [26] = assay: Antiparasitic activity against Plasmodium berghei ANKA infected in Laca mouse assessed as reduction in CD8+ cell level in brain at 10 ug, ip administered for 4 days measured on day 10 by flow cytometry; format: functional, organism-based
Plasmodium berghei [27] = assay: Antiparasitic activity against Plasmodium berghei ANKA infected in Laca mouse assessed as increase in serum IL-27 level at 10 ug, ip administered for 4 days measured on day 10 by sandwich ELISA; format: functional, organism-based
[28] = Toxicity in Laca mouse infected with Plasmodium berghei ANKA assessed as death at 10 ug, ip co-treated with chloroquine for 4 days measured on day 30; format: organism-based; conditions: in vivo, 96 h
Method in brief: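 Mice (6/group) were infected i.p. with 1x10⁶ P. berghei ANKA parasitized RBCs on D0. TLR7 agonist was given i.p. plus chloroquine 10 mg/kg orally (0.2 mL/mouse each), daily D0–D3. Survival and parasitemia (Giemsa-stained thin blood smears of individual mice) were followed for about one month.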

Plasmodium berghei [29] = assay: Antiparasitic activity against Plasmodium berghei ANKA infected in Laca mouse assessed as reduction in CD8+ cell level in brain at 10 ug, ip co-administered with chloroquine for 4 days measured on day 10 by flow cytometry; format: functional, organism-based

Measured: Activity

CCCCc1nc2c(N)nc3ccccc3c2n1Cc1ccccc1
5.7%: Plasmodium berghei [13]
inactive: Plasmodium berghei [2] | Plasmodium berghei [16] | Plasmodium berghei [17] | Plasmodium berghei [22]
Toxic: [21] | [23] | [28]
active: all other assays above
